Article PMC2740399 (American Journal of Physiology - Cell Physiology, 2009)

Columns and labels:
HA-tagged mGnRHR [1] = molecular target: T1, HA-tagged mGnRHR (Mus musculus, UniProt Q01776); test: Internalization of anti-HA preloaded receptor; type: cell-based; settings: HeLa, 60 min, 37°C; for block of GnRH-stimulated internalization: antagonist 10^−7 M with GnRH 10^−9 M
T1 sequence (Q01776 1-327): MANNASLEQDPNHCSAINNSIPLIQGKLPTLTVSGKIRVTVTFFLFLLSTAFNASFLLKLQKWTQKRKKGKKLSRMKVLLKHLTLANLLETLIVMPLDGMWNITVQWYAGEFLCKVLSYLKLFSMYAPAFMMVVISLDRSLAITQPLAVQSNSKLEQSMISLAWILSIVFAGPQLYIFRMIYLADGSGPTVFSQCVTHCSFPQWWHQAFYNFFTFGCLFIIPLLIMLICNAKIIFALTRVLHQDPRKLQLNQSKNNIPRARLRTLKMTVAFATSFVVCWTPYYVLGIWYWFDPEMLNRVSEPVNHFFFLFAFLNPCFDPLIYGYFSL

HA-tagged h.XGnRHR [2] = test: Whole cell expression of HA-h.XGnRHR; type: cell-based, human/Xenopus laevis; settings: HeLa; 18 h, 10^−7 M; not shown
HA-tagged hGnRHR [3] = molecular target: T2, HA-tagged hGnRHR (Homo sapiens, UniProt P30968); test: Whole cell expression of HA-hGnRHR; type: cell-based; settings: HeLa; 18 h, 10^−7 M; not shown
T2 sequence (P30968 1-328): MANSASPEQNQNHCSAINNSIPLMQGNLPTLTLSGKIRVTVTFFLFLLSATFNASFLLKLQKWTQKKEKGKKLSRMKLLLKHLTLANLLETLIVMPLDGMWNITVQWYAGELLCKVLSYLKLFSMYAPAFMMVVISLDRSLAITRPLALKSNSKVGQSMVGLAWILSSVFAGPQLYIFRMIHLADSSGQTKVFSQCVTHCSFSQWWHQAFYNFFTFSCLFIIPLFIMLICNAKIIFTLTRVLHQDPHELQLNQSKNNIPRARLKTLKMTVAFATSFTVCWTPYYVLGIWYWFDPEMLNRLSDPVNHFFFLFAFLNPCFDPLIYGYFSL

[4] = system: GnRHR point mutants that cause hypogonadotropic hypogonadism; settings: cited from earlier work
A261K.hGnRHR = test: Cell surface expression of A261K.hGnRHR; type: cell-based, human; settings: HeLa; 18 h, 10^−7 M IN3
[5] = molecular target: T3, HA-tagged h.XGnRHR (hGnRHR with added XGnRHR COOH tail) (Homo sapiens, UniProt P30968); test: Cell surface expression / PCSE of HA-h.XGnRHR after 18 h ligand exposure; type: cell-based, human/Xenopus laevis; settings: HeLa
T3 sequence (P30968 1-328): T2 sequence (P30968 1-328)

A261K.h.XGnRHR = test: Cell surface expression of A261K.h.XGnRHR; type: cell-based, human/Xenopus laevis; settings: HeLa; 18 h, 10^−7 M IN3
HA-tagged XGnRHR [6] = test: Cell surface expression of HA-XGnRHR; type: cell-based, Xenopus laevis; settings: HeLa
HA-tagged h.XGnRHR [7] = test: Internalization of anti-HA preloaded receptor; type: cell-based, human/Xenopus laevis; settings: HeLa, 60 min, 37°C; for block of GnRH-stimulated internalization: antagonist 10^−7 M with GnRH 10^−9 M
HA-tagged hGnRHR [8] = molecular target: T2, HA-tagged hGnRHR; test: Cell surface expression / PCSE of HA-hGnRHR after 18 h ligand exposure; type: cell-based; settings: HeLa
wild-type GnRHR = settings: cited from earlier work
HA-tagged XGnRHR [9] = test: Trafficking, anti-HA loading with agonist present; type: cell-based, Xenopus laevis; settings: HeLa; 10^−7 M GnRH II with anti-HA, 0–60 min, 37°C
HA-A261K h.XGnRHR = test: Internalization of anti-HA preloaded receptor; type: cell-based, human/Xenopus laevis; settings: HeLa, 60 min, 37°C
Summary of the method: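 HeLa cells transduced day after plating with adenovirus (1–3 pfu/nl, 6 h) carrying exofacially HA-tagged, G protein-uncoupled receptor; assayed next day. Surface receptors prelabelled 60 min with mouse anti-HA (1:200) in DMEM/2% BSA at ~21°C, washed, then treated at 37°C. Cells were fixed, permeabilized, given Alexa 488 secondary plus DAPI, and stained inclusions quantified by automated ×10 imaging. Data are 3–4 wells.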

HA-A261K-h.XGnRHR = test: Trafficking, anti-HA loading with agonist present; type: cell-based, human/Xenopus laevis; settings: HeLa; 10^−7 M GnRH with anti-HA, 0–60 min, 37°C
HA-tagged mGnRHR [10] = molecular target: T1, HA-tagged mGnRHR; test: Cell surface expression of HA-mGnRHR; type: cell-based; settings: HeLa, 10^−7 M GnRH, 37°C
HA-tagged h.XGnRHR [11] = test: Trafficking, anti-HA loading with agonist present; type: cell-based, human/Xenopus laevis; settings: HeLa; 10^−7 M GnRH with anti-HA, 0–60 min, 37°C
[12] = 10^−7 M IN3, fluorescence immunohistochemistry, automated imaging

Cc1cc(C)cc(-c2[nH]c3ccc(C(C)(C)C(=O)N4CC5CCC4CC5)cc3c2[C@H](C)CNCCc2ccncc2)c1 [IN3, (2S)-2-[5-[2-(2-azabicyclo[2.2.2]oct-2-yl)-1,1-dimethy-2-oxoethyl]-2-(3,5-dimethylphenyl)-1H-indol-3-yl]-N-(2-pyridin-4-ylethyl)propan-1-amine]
block of GnRH-stimulated internalization (HA-tagged mGnRHR [1]): blocked | whole cell expression (effect of ligand) (HA-tagged h.XGnRHR [2]): no measurable effect | whole cell expression (effect of ligand) (HA-tagged hGnRHR [3]): no measurable effect | rescue of signaling [4]: “rescues” signaling via most of these mutants | effect of IN3 on cell surface expression (A261K.hGnRHR): pronounced increase | cell surface expression (effect of ligand) [5, 12]: greatly increased | PCSE (proportional cell surface expression) ([5]; 10^−7 M, increased from 6.3% (control), n = 3 experiments): 17.6% | effect of IN3 on cell surface expression (A261K.h.XGnRHR): pronounced increase | cell surface expression after preincubation (effect of IN3) (HA-tagged XGnRHR [6]; 18 h preincubation, 10^−7 M IN3, not shown): did not alter expression | block of GnRH-stimulated internalization (HA-tagged h.XGnRHR [7]): blocked | cell surface expression (effect of ligand) (HA-tagged hGnRHR [8]; [12]): greatly increased | PCSE (proportional cell surface expression) (HA-tagged hGnRHR [8]; 10^−7 M, increased from 1.6% (control), n = 3 experiments): 11% | PCSE increase (HA-tagged hGnRHR [8]; 10^−7 M, vs control, 'almost 7-fold'): ~7 fold | signaling via wild-type GnRHR (wild-type GnRHR): increases signaling

(His^5, Trp^7, Tyr^8)GnRH [GnRH II]
inclusion count (effect of agonist) (HA-tagged XGnRHR [9]): increased | time to maximal effect on cell surface expression (HA-tagged XGnRHR [6]; 10^−7 M GnRH II, 37°C): 120 min | time to significant reduction in cell surface expression (HA-tagged XGnRHR [6]; 10^−7 M GnRH II, 37°C): 10 min | reduction in cell surface expression (HA-tagged XGnRHR [6]; 10^−7 M GnRH II, 37°C, data with and without IN3 pretreatment pooled): rapid reduction

cetrorelix
block of GnRH-stimulated internalization (HA-tagged mGnRHR [1]): blocked | internalization (effect of peptide antagonist alone) (HA-tagged mGnRHR [1]; cetrorelix 10^−7 M): not increased by a peptide antagonist | block of GnRH-stimulated internalization (HA-tagged h.XGnRHR [7]): blocked | internalization (effect of peptide antagonist alone) (HA-tagged h.XGnRHR [7]; cetrorelix 10^−7 M): not increased by a peptide antagonist

gonadotropin-releasing hormone [GnRH]
internalization (effect of 10^−9 M GnRH) (HA-tagged mGnRHR [1]; 10^−9 M GnRH): increased | internalization (effect of 10^−9 M GnRH) (HA-A261K h.XGnRHR): did not increase internalization | receptor distribution (effect of GnRH) (HA-A261K-h.XGnRHR): no measurable effect | reduction in cell surface expression, IN3-pretreated cells (HA-tagged mGnRHR [10]; after 18 h 10^−7 M IN3): pronounced reduction | reduction in cell surface expression (HA-tagged mGnRHR [10]; no IN3 pretreatment): reduced expression | inclusion count (effect of agonist) (HA-tagged h.XGnRHR [11]): increased | internalization (effect of 10^−9 M GnRH) (HA-tagged h.XGnRHR [7]; 10^−9 M GnRH): increased
